Data from ChEMBL document CHEMBL1926559, “Metabolic and electrochemical mechanisms of dimeric naphthoquinones cytotoxicity in breast cancer cells” (Bioorg Med Chem, 2011).
Calls of active or inactive are those of the source. The rule behind the calls is not given here.

Assays:
[1] = system: MDA-MB-453; assay: Growth inhibition of human MDA-MB-453 cells by trypan blue exclusion assay; format: functional, cell-based
In short: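 Viability counted by trypan blue exclusion; cells grown at 1×10⁵ cells/mL, counts done in triplicate, mean ± SD relative to DMSO.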

[2] = system: MDA-MB-453; assay: Cytotoxicity against human MDA-MB-453 cells assessed as decrease in oxygen consumption at 20 uM by Clark-type oxygen electrode analysis; format: functional, cell-based
In short: (§1)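 After 3 h exposure to 20 μM compound or DMSO, cells trypsinized, PBS-washed, pelleted; 5×10⁶ cells in 0.8 mL PBS with 10% FCS placed in a Clark-type oxygen electrode chamber to measure O2 consumption; duplicate experiments.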

[3] = system: MDA-MB-453; assay: Antiproliferative activity against human MDA-MB-453 cells assessed as decrease in ATP level in viable cells at >20 uM after 4 hrs by CellTiter-Glo luminescent assay relative to control; format: functional, cell-based
In short: (§2)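 10,000 cells per well, treated in sextuplet with DMSO or 5, 10, 20 or 50 μM for 4 h. ATP read by CellTiter-Glo luminescence, normalized to average count of viable trypan-blue-excluding cells per condition, expressed relative to DMSO.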

[4] = system: MDA-MB-453; assay: Antiproliferative activity against human MDA-MB-453 cells after 4 hrs by MTT assay; format: functional, cell-based
In short: (§3)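 Cells in DMEM with 10% FBS and 1% antibiotics, 37°C, 5% CO2; equal numbers plated in three or more replicates, attached overnight, then exposed to 5, 10, 20 or 50 μM (DMSO vehicle) in complete medium for 4 h. Then 0.5 mg/ml MTT for 1 h, medium replaced with PBS, absorbance at 570 nm minus 690 nm background; compared to DMSO.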

[5] = system: MCF7; assay: Antiproliferative activity against human MCF7 cells assessed as cell survival at 50 uM by trypan blue exclusion assay relative to control; format: functional; conditions: read-out: Survival
In short: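 MCF-7 cells kept in DMEM with 10% fetal bovine serum and 1% antibiotics at 37°C, 5% CO2, grown at 1×10⁵ cells/mL. Cells were exposed to DMSO vehicle or DMSO-dissolved compound. Viability was scored by trypan blue exclusion cell counts, done in triplicate and given as mean ± SD. Survival was expressed relative to the DMSO control.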

[6] = system: MDA-MB-453; assay: Cytotoxicity against DCFDA-treated human MDA-MB-453 cells assessed as increase in ROS production after 30 mins by flow cytometric analysis; format: functional
In short: (§4)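 Cells preloaded with 5μM carboxy-DCFDA for 30 min, then exposed to 20 μM compound or DMSO for 2 h, collected and analysed by flow cytometry (488 nm excitation, 530 nm emission); percentage of fluorescent cells vs DMSO; triplicate samples, two separate experiments.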

[7] = system: MCF7; assay: Cytotoxicity against human MCF7 cells assessed as decrease in oxygen consumption at 20 uM by Clark-type oxygen electrode analysis; format: functional, cell-based; in short: as §1
[8] = system: MCF7; assay: Antiproliferative activity against human MCF7 cells after 4 hrs by MTT assay; format: functional, cell-based; in short: as §3
[9] = system: MCF7; assay: Cytotoxicity against DCFDA-treated human MCF7 cells assessed as increase in ROS production […] by flow cytometric analysis; format: functional, cell-based; in short: as §4
[10] = system: MDA-MB-453; assay: Antiproliferative activity against human MDA-MB-453 cells assessed as decrease in ATP level in viable cells at 10 uM after 4 hrs by CellTiter-Glo luminescent assay relative to control; format: functional; in short: as §2
[11] = system: MCF7; assay: Antiproliferative activity against human MCF7 cells assessed as decrease in ATP level in viable cells after 4 hrs by CellTiter-Glo luminescent assay relative to control; format: functional, cell-based; in short: as §2
[12] = system: MDA-MB-453; assay: Antiproliferative activity against human MDA-MB-453 cells assessed as decrease in ATP level in viable cells at 20 uM after 4 hrs by CellTiter-Glo luminescent assay relative to control; format: functional; in short: as §2

Question: Which IC50 [1] does the source give for `CC(C)=CCC[C@]1(C)C=Cc2c(ccc3c2C(=O)C(O)=C(C2=C(Cl)C(=O)c4ccccc4C2=O)C3=O)O1` here?
Answer: The IC50 was 34 µM.

Question: And the Activity [2]?
Answer: The Activity was “Active”.

Question: And the Activity [3]?
Answer: The Activity was “inactive”.

Question: And the Activity [4]?
Answer: The Activity was “Dose-dependent effect”.

Question: What about the viability at 50 µM [5] of the same compound?
Answer: The viability at 50 µM was 85%.

Question: What about the Activity [6] of the same compound?
Answer: The Activity was 50%.

Question: And the Activity [7]?
Answer: Its Activity is “inactive”.

Question: What about the Activity [8] of the same compound?
Answer: The Activity was “inactive”.

Question: And the Activity [9]?
Answer: Its Activity is “inactive”.

Question: What about the Activity [10] of the same compound?
Answer: Its Activity is “inactive”.

Question: And the Activity [11]?
Answer: Its Activity is “inactive”.

Question: And the Activity [12]?
Answer: The Activity was 27%.

Question: How did the IC50 [1] turn out when `O=C1C(O)=C(C2=C(Cl)C(=O)c3ccccc3C2=O)C(=O)c2ccccc21` was run?
Answer: The IC50 was 15 µM.

Question: What about the Activity [2] of the same compound?
Answer: Its Activity is “Active”.

Question: What about the Activity [3] of the same compound?
Answer: The Activity was “inactive”.

Question: What about the Activity [4] of the same compound?
Answer: The Activity was “Dose-dependent effect”.

Question: What about the viability at 50 µM [5] of the same compound?
Answer: Its viability at 50 µM is 80%.

Question: And the Activity [6]?
Answer: Its Activity is 50%.

Question: What about the Activity [7] of the same compound?
Answer: Its Activity is “inactive”.

Question: And the Activity [8]?
Answer: The Activity was “inactive”.

Question: And the Activity [9]?
Answer: Its Activity is “inactive”.

Question: What about the Activity [10] of the same compound?
Answer: Its Activity is 53%.

Question: What about the Activity [11] of the same compound?
Answer: Its Activity is “inactive”.

Question: And the Activity [12]?
Answer: Its Activity is 60%.

Question: Which IC50 [1] does the source give for `COc1ccc2c(c1)C(=O)C(C1=C(Cl)C(=O)c3ccccc3C1=O)=C(O)C2=O` here?
Answer: The IC50 was 17 µM.

Question: What about the Activity [2] of the same compound?
Answer: Its Activity is “Active”.

Question: And the Activity [3]?
Answer: Its Activity is “inactive”.

Question: What about the Activity [4] of the same compound?
Answer: Its Activity is “Dose-dependent effect”.

Question: And the viability at 50 µM [5]?
Answer: The viability at 50 µM was 83%.

Question: And the Activity [6]?
Answer: The Activity was 50%.

Question: And the Activity [7]?
Answer: Its Activity is “inactive”.

Question: What about the Activity [8] of the same compound?
Answer: Its Activity is “inactive”.

Question: And the Activity [9]?
Answer: The Activity was “inactive”.

Question: What about the Activity [10] of the same compound?
Answer: The Activity was 37%.

Question: What about the Activity [11] of the same compound?
Answer: Its Activity is “inactive”.

Question: What about the Activity [12] of the same compound?
Answer: Its Activity is 60%.
